Assay results published in ChEMBL document CHEMBL2169868, “Flavone-based novel antidiabetic and antidyslipidemic agents” (J Med Chem, 2012).
Activity calls are given as the source filed them. The rule behind the calls is not given here.

Key:
[1] = Volume of distribution in Sprague-Dawley rat at 10 mg/kg, iv by LC-MS/MS method; type: ADME, organism-based; parameters: dose 10 mg/kg, route intravenous; details: in vivo
Summary of the method: (§1)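 Male Sprague−Dawley rats, 225 ± 25 g. Single tail-vein dose of 10 mg/kg in DMF/PG/water (5:4:1), 0.2 μ filtered. Blood drawn from 0.08 to 48 h. Plasma spun at 2000g for 10 min at 4 °C and kept at −60 °C. LC-MS/MS with linear range 0.78−400 ng/mL; noncompartmental parameters.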

Rattus norvegicus [2] = assay: Volume of distribution in Sprague-Dawley rat at 40 mg/kg, po by LC-MS/MS method; type: ADME, organism-based; parameters: dose 40 mg/kg, route oral; details: in vivo
Summary of the method: (§2)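 Male Sprague−Dawley rats fasted 10−12 h, then given a single 40 mg/kg oral gavage as an aqueous 0.5% methyl cellulose suspension. Blood drawn from 0.25 to 120 h. Plasma spun at 2000g for 10 min at 4 °C and stored at −60 °C. LC-MS/MS, linear range 0.78−400 ng/mL.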

[3] = Mean residence time in Sprague-Dawley rat at 10 mg/kg, iv by LC-MS/MS method; type: ADME, organism-based; parameters: dose 10 mg/kg, route intravenous; details: in vivo; summary of the method: as §1
[4] = Mean residence time in Sprague-Dawley rat at 40 mg/kg, po by LC-MS/MS method; type: ADME, organism-based; parameters: dose 40 mg/kg, route oral; details: in vivo; summary of the method: as §2
[5] = Plasma clearance in Sprague-Dawley rat at 10 mg/kg, iv by LC-MS/MS method; type: ADME, organism-based; parameters: dose 10 mg/kg, route intravenous; summary of the method: as §1
[6] = Plasma clearance in Sprague-Dawley rat at 40 mg/kg, po by LC-MS/MS method; type: ADME, organism-based; parameters: dose 40 mg/kg, route oral; summary of the method: as §2
[7] = Tmax in Sprague-Dawley rat at 40 mg/kg, po by LC-MS/MS method; type: ADME, organism-based; parameters: dose 40 mg/kg, route oral; details: in vivo; summary of the method: as §2
[8] = Cmax in Sprague-Dawley rat at 10 mg/kg, iv by LC-MS/MS method; type: ADME, organism-based; parameters: dose 10 mg/kg, route intravenous; details: in vivo; summary of the method: as §1
[9] = Cmax in Sprague-Dawley rat at 40 mg/kg, po by LC-MS/MS method; type: ADME, organism-based; parameters: dose 40 mg/kg, route oral; details: in vivo; summary of the method: as §2
Syrian golden hamster [10] = assay: Antidyslipidemic activity in high fructose and high-fat diet fed dyslipidemic Syrian golden hamster model assessed as reduction in body weight at 25 mg/kg/day for 7 days; type: functional, Mesocricetus auratus; parameters: scale not given: the % may be the effect or the level left
Summary of the method: (§3)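 Syrian golden hamsters fed high-fructose high-fat diet; oral dosing in 1% gum acacia at 10, 30, 100 mg/kg (or 25 mg/kg) for 7 days, sham control given vehicle; plasma TG, cholesterol, LDL-C, HDL-C, glycerol and NEFA (kits), lipoprotein lipase activity and body weight; % change versus HFD control, six hamsters per group.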

Syrian golden hamster [11] = assay: Antidyslipidemic activity in high fructose and high-fat diet fed dyslipidemic Syrian golden hamster model assessed as increase in HDL-cholesterol level at 25 mg/kg/day for 7 days; type: functional, Mesocricetus auratus
Syrian golden hamster [12] = assay: Antidyslipidemic activity in high fructose and high-fat diet fed dyslipidemic Syrian golden hamster model assessed as reduction in LDL-cholesterol level at 25 mg/kg/day for 7 days; type: functional, Mesocricetus auratus; parameters: scale not given: the % may be the effect or the level left; summary of the method: as §3
Syrian golden hamster [13] = assay: Antidyslipidemic activity in high fructose and high-fat diet fed dyslipidemic Syrian golden hamster model assessed as reduction in cholesterol level at 25 mg/kg/day for 7 days; type: functional, Mesocricetus auratus; parameters: scale not given: the % may be the effect or the level left
Syrian golden hamster [14] = assay: Antidyslipidemic activity in high fructose and high-fat diet fed dyslipidemic Syrian golden hamster model assessed as reduction in triglyceride level at 25 mg/kg/day for 7 days; type: functional, Mesocricetus auratus; parameters: scale not given: the % may be the effect or the level left
Summary of the method: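 HFD-fed Syrian golden hamsters, six per group, fed a high-fructose diet. Oral dosing in 1% gum acacia for 7 days. Sham group received vehicle. Plasma TG was measured and body weight tracked. Results given as % change versus HFD control.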

Syrian golden hamster [15] = assay: Antidyslipidemic activity in high fructose and high-fat diet fed dyslipidemic Syrian golden hamster model assessed as reduction in body weight at 100 mg/kg/day for 7 days; type: functional, organism-based; details: Mesocricetus auratus; summary of the method: as §3
Syrian golden hamster [16] = assay: Antidyslipidemic activity in high fructose and high-fat diet fed dyslipidemic Syrian golden hamster model assessed as increase in HDL-cholesterol level at 100 mg/kg/day for 7 days; type: functional, Mesocricetus auratus
Syrian golden hamster [17] = assay: Antidyslipidemic activity in high fructose and high-fat diet fed dyslipidemic Syrian golden hamster model assessed as reduction in LDL-cholesterol level at 100 mg/kg/day for 7 days; type: functional, Mesocricetus auratus; parameters: scale not given: the % may be the effect or the level left; summary of the method: as §3
Syrian golden hamster [18] = assay: Antidyslipidemic activity in high fructose and high-fat diet fed dyslipidemic Syrian golden hamster model assessed as reduction in cholesterol level at 100 mg/kg/day for 7 days; type: functional, Mesocricetus auratus; parameters: scale not given: the % may be the effect or the level left
Syrian golden hamster [19] = assay: Antidyslipidemic activity in high fructose and high-fat diet fed dyslipidemic Syrian golden hamster model assessed as reduction in triglyceride level at 100 mg/kg/day for 7 days; type: functional, Mesocricetus auratus; parameters: scale not given: the % may be the effect or the level left; summary of the method: as §3
Mus musculus [20] = assay: Reduction in body weight in diabetic C57BL/KsJ db/db mouse model in hyperglycemia at 25 mg/kg, po qd for 10 days relative to untreated control; type: functional
Summary of the method: (§4)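 db/db mice (C57BL/KsJ, 12−18 weeks, 40−50 g, glucose 200−350 mg/dL), housed at 23 ± 2.0 °C on a 12 h light cycle. Oral dosing daily for 10 days. Blood glucose checked each morning through day 9. Body weight recorded daily from day 1 to day 10. Mean % change versus vehicle, 5 mice per group; Student t test.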

Mus musculus [21] = assay: Antihyperglycemic activity in diabetic C57BL/KsJ db/db mouse model assessed as reduction in plasma insulin level in hyperglycemia at 25 mg/kg, po qd for 10 days; type: functional; parameters: scale not given: the % may be the effect or the level left
Summary of the method: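 db/db mice dosed orally every day for 10 days. On day 11, retro-orbital blood was drawn and plasma insulin measured. Mean % change versus vehicle-treated control, 5 mice per group; Student t test.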

Mus musculus [22] = assay: Antidyslipidemic activity in diabetic C57BL/KsJ db/db mouse model assessed as increase in plasma HDL-C/cholesterol ratio at 25 mg/kg, po qd for 10 days; type: functional
Summary of the method: (§5)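 db/db mice (blood glucose 200−350, TG 170−250, cholesterol 170−250, HDL-C 32−40 mg/dL) dosed orally at 25 mg/kg daily for 10 days; retro-orbital blood taken on day 11 for plasma TG, cholesterol and HDL-C (and HDL-C/CHOL ratio); mean % change versus vehicle control, 5 mice per group; Student t test.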

Mus musculus [23] = assay: Antidyslipidemic activity in diabetic C57BL/KsJ db/db mouse model assessed as reduction in plasma cholesterol level at 25 mg/kg, po qd for 10 days; type: functional; parameters: scale not given: the % may be the effect or the level left; summary of the method: as §5
Mus musculus [24] = assay: Antidyslipidemic activity in diabetic C57BL/KsJ db/db mouse model assessed as increase in plasma HDL-cholesterol level at 25 mg/kg, po qd for 10 days; type: functional; summary of the method: as §5
Mus musculus [25] = assay: Antidyslipidemic activity in diabetic C57BL/KsJ db/db mouse model assessed as reduction in plasma triglyceride level at 25 mg/kg, po qd for 10 days; type: functional; parameters: scale not given: the % may be the effect or the level left; summary of the method: as §5
Mus musculus [26] = assay: Antihyperglycemic activity in diabetic C57BL/KsJ db/db mouse model assessed as improvement in glucose tolerance in hyperglycemia at 25 mg/kg, po qd for 10 days; type: functional
Summary of the method: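 Male/female C57BL/KsJ db/db mice, 12−18 weeks, 40−50 g, selected for glucose 200−350 mg/dL. Oral dosing daily for 10 days. OGTT on day 10 after an overnight fast: compound at −30 min, then 3 g/kg oral glucose at 0 min. Glucose read at 30, 60, 90 and 120 min. AUC taken versus vehicle, 5 mice per group.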

Mus musculus [27] = assay: Antihyperglycemic activity in diabetic C57BL/KsJ db/db mouse model assessed as reduction in hyperglycemia at 25 mg/kg, po qd for 10 days; type: functional; parameters: scale not given: the % may be the effect or the level left; summary of the method: as §4
Rattus norvegicus [28] = assay: Antihyperlipidemic activity in Triton-induced dyslipidemic Wistar rat model assessed as reduction in phospholipid level at 100 mg/kg, po; type: functional; parameters: scale not given: the % may be the effect or the level left
Summary of the method: (§6)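 Male Wistar rats, 8−10 weeks, about 160 g, fed normal pellet diet. Triton X-100 given at 400 mg/kg ip; compound given orally in 1% gum acacia. Retro-orbital blood taken 18 h after Triton and serum separated at 1500g for 10 min. TG and cholesterol measured by kit. Mean % change versus dyslipidemic control, 5 animals.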

Rattus norvegicus [29] = assay: Antihyperlipidemic activity in Triton-induced dyslipidemic Wistar rat model assessed as reduction in cholesterol level at 100 mg/kg, po; type: functional; parameters: scale not given: the % may be the effect or the level left; summary of the method: as §6
Rattus norvegicus [30] = assay: Antihyperlipidemic activity in Triton-induced dyslipidemic Wistar rat model assessed as reduction in triglyceride level at 100 mg/kg, po; type: functional; parameters: scale not given: the % may be the effect or the level left; summary of the method: as §6
[31] = Oral bioavailability in Sprague-Dawley rat at 40 mg/kg by LC-MS/MS method; type: ADME, organism-based; details: in vivo; summary of the method: as §2
[32] = Elimination half life in Sprague-Dawley rat at 10 mg/kg, iv by LC-MS/MS method; type: ADME, organism-based; parameters: dose 10 mg/kg, route intravenous; details: in vivo, read-out: beta t1/2 (converted); summary of the method: as §1
[33] = Elimination half life in Sprague-Dawley rat at 40 mg/kg, po by LC-MS/MS method; type: ADME, organism-based; parameters: dose 40 mg/kg, route oral; details: in vivo, read-out: beta t1/2 (converted); summary of the method: as §2
Rattus norvegicus [34] = assay: AUC in Sprague-Dawley rat at 10 mg/kg, iv by LC-MS/MS method; details: in vivo
Rattus norvegicus [35] = assay: AUC in Sprague-Dawley rat at 40 mg/kg, po by LC-MS/MS method; details: in vivo

- Vd [1]: 69.4 L/kg
- Vd (Rattus norvegicus [2]): 96.73 L/kg
- MRT [3]: 22.8 h
- MRT [4]: 43.2 h
- clearance [5]: 60.8 mL/min/kg
- CL/F [6]: 57 mL/min/kg
- Tmax [7]: 8 h
- Cmax [8]: 998 ng/mL
- Cmax [9]: 60.9 ng/mL
- bioavailability [31]: 29.5%
- half-life [32]: 978 min
- half-life [33]: 1170 min
- AUC (Rattus norvegicus [34]): 2717.5 ng·h/mL
- AUC (Rattus norvegicus [35]): 3469.28 ng·h/mL
Compound: CC(C)(C)NCC(O)COc1ccc2c(=O)cc(-c3cc(OCc4ccccc4)cc(OCc4ccccc4)c3)oc2c1 (racemic)
- Activity (Syrian golden hamster [10]): 8.89%
- Activity (Syrian golden hamster [11]): 13.3%
- Activity (Syrian golden hamster [12]): 23.3%
- Activity (Syrian golden hamster [13]): 15.3%
- Activity (Syrian golden hamster [14]): 22.2%
- Activity (Syrian golden hamster [15]): Active
- Activity (Syrian golden hamster [16]): 20%
- Activity (Syrian golden hamster [17]): 61.9%
- Activity (Syrian golden hamster [18]): 22.9%
- Activity (Syrian golden hamster [19]): 61.5%
- Activity (Mus musculus [20]): inactive
- Activity (Mus musculus [21]): 30.6%
- Percent increase in HDL-C/cholesterol ratio vs vehicle (Mus musculus [22]): 55.7
- Activity (Mus musculus [23]): 22.3%
- Activity (Mus musculus [24]): 20.9%
- Activity (Mus musculus [25]): 20.1%
- Activity (Mus musculus [26]): 25.9%
- Activity (Mus musculus [27]): 38.3%
- Activity (Rattus norvegicus [28]): 18%
- Activity (Rattus norvegicus [29]): 21%
- Activity (Rattus norvegicus [30]): 9%
